Here are results for 16 compounds from ChEMBL document CHEMBL4359881, “Novel antiacanthamoebic compounds belonging to quinazolinones” (Eur J Med Chem, 2019).

Active and inactive are the calls of the source. The calls are words filed in the database; no cut-off is given here. Where only a bound is given, the exact number is not on record here.

Data set [1] deals with Acanthamoeba castellanii. Kind of data set: Inhibition of Acanthamoeba castellanii T4 genotype ATCC 50492 excystation at 100 ug/ml incubated with pre-formed cysts for 72 hrs by hemocytometric method. The data set is classed as functional, organism-based. Put shortly: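 Cysts were formed by plating 1×10^6 trophozoites on 1.5% non-nutrient agar at 30 °C for up to 2 weeks, then scraped into PBS. 1×10^5 cysts were incubated with compound in PYG at 30 °C for 72 h, and emerging trophozoites were counted by hemocytometer. Duplicates; mean ± SE; two-tailed two-sample t-test.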

Data set [2] relates to Acanthamoeba castellanii. Description: Antiamoebic activity against Acanthamoeba castellanii T4 genotype ATCC 50492 trophozites assessed as reduction in viable cells at 50 ug/ml incubated for 24 hrs by trypan blue staining based hemocytometric method relative to control. The data set is classed as functional. Conditions: T4 genotype ATCC 50492, 24 h. Put shortly: (§1)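 Trophozoites from PYG cultures at 30 °C were detached on ice and resuspended in PBS. They were exposed at 5×10^5 per well in RPMI-1640 at 30 °C for 24 h, stained with 0.1% Trypan blue for 5 min, and unstained cells were counted by hemocytometer. Untreated cells were the negative control and chlorhexidine the positive control. Significance was tested against methanol solvent. Duplicates; mean ± SE.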

In data set [3] the test system is Acanthamoeba castellanii. Description: Inhibition of Acanthamoeba castellanii T4 genotype ATCC 50492 trophozites encystation at 100 ug/ml incubated for 72 hrs by hemocytometric method. It counts as functional, organism-based. In short, it runs like this: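 5×10^5 trophozoites in PBS were pretreated with compound for 15 min at room temperature. They were then transferred into encystation medium (50 mM MgCl2, 10% glucose) at 30 °C for 72 h. Trophozoites were lysed with 0.25% SDS for 10 min, and SDS-resistant cysts were counted by hemocytometer. Duplicates; mean ± SE; two-tailed t-test.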

Data set [4] has as its system Acanthamoeba castellanii. Kind of data set: Antiamoebic activity against Acanthamoeba castellanii T4 genotype ATCC 50492 trophozites assessed as reduction in viable cells at 100 ug/ml incubated for 24 hrs by trypan blue staining based hemocytometric method relative to control. Conditions: T4 genotype ATCC 50492, 24 h. It counts as functional. In short, it runs like this:
as §1

Data set [5] deals with HaCaT. Description: Cytotoxicity against human HaCaT cells at 100 ug/ml incubated for 24 hrs by LDH release assay. The data set is classed as cell-based. Put shortly:
(§2)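 HaCaT keratinocytes were grown in RPMI-1640 with 10% FBS and Nu-serum and seeded to a monolayer over 24 h. Compound was applied for 24 h at 37 °C in 5% CO2, and LDH in the supernatant was measured. Medium alone gave the baseline and 0.1% Triton X-100 gave total lysis. Duplicates; mean ± SE.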
(In general: LDH leaks from cells whose membrane has failed.)

Data set [6] has as its system Acanthamoeba castellanii. Description: Antiamoebic activity against Acanthamoeba castellanii T4 genotype ATCC 50492 infected in human HaCaT cells assessed as reduction in amoeba-induced host cell cytopathogenicity at 100 ug/ml preincubated with amoeba for 2 hrs followed by incubation of suspension with host cell for 24 hrs by LDH release assay. The data set is classed as functional, organism-based. In short, it runs like this:
(§3)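 Amoebae were pretreated with compound for 2 h at 30 °C, pelleted at 3000g for 5 min, and resuspended in fresh RPMI-1640 to remove compound. They were then added to HaCaT monolayers for 24 h at 37 °C in 5% CO2. Supernatant LDH was read at 492 nm. % cytotoxicity was calculated against untreated and 0.1% Triton X-100 lysed cells. Duplicates; mean ± SE.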

The test system of data set [7] is Acanthamoeba castellanii. Description: Antiamoebic activity against Acanthamoeba castellanii T4 genotype ATCC 50492 assessed as increase in surface disintegration at 100 ug/ml incubated for 2 hrs by FE-SEM analysis. The data set is classed as functional, organism-based. In short, it runs like this:
(§4)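 Trophozoites were treated with compound, then fixed on glass coverslips in 2.5% glutaraldehyde in PBS at 4 °C for 2 h. Samples were dehydrated through 50–100% ethanol, air-dried and sputter-coated with platinum. Surface morphology was imaged by FESEM at several scales, with untreated amoebae for comparison.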

In data set [8] the test system is Acanthamoeba castellanii. Kind of data set: Antiamoebic activity against Acanthamoeba castellanii T4 genotype ATCC 50492 assessed as increase in pore formation at 100 ug/ml incubated for 2 hrs by FE-SEM analysis. It counts as functional, organism-based. Put shortly: as §4
The subject of data set [9] is Acanthamoeba castellanii. Description: Antiamoebic activity against Acanthamoeba castellanii T4 genotype ATCC 50492 infected in human HaCaT cells assessed as reduction in amoeba-induced host cell cytopathogenicity at 100 ug/ml preincubated with amoeba for 2 hrs followed by incubation of suspension with host cell for 24 hrs by LDH release assay relative to control. The data set is classed as functional. Conditions: T4 genotype ATCC 50492, HaCaT. Put shortly:
as §3
Background: Damage to the host cells serves as the signal in cytopathic effect assays.

Data set [10] relates to HaCaT. Description: Cytotoxicity against human HaCaT cells at 100 ug/ml incubated for 24 hrs by LDH release assay relative to control. The data set is classed as cell-based. In short, it runs like this:
as §2

Data set [11] deals with Acanthamoeba castellanii. Description: Antiamoebic activity against Acanthamoeba castellanii T4 genotype ATCC 50492 trophozites assessed as reduction in viable cells at 100 ug/ml incubated for 24 hrs by trypan blue staining based hemocytometric method. It counts as functional, organism-based. In short, it runs like this:
as §1

On to `Cc1cccc2c(=O)n(-c3ccc(F)cc3F)cnc12`, for which the inhibition entry in the data set on Acanthamoeba castellanii [1], in the data set on Acanthamoeba castellanii [3] and with Acanthamoeba castellanii [6] was “Active” in each case. Further, the inhibition at 50 µg/mL in the data set with Acanthamoeba castellanii [2] was over 50%. For the same compound, the inhibition at 100 µg/mL in the data set on Acanthamoeba castellanii [4] was over 50%. For the same compound, the Activity result in the data set on HaCaT [5] was “Non-Toxic”.
For the compound `Cc1cccc2c(=O)n(-c3ccc(F)cc3)cnc12`, the result with Acanthamoeba castellanii [7] and in the data set on Acanthamoeba castellanii [8] was Active. Besides, the inhibition result in the data set with Acanthamoeba castellanii [1] was “Active”. Also, the inhibition at 50 µg/mL in the data set on Acanthamoeba castellanii [2] was over 60%. Further, the inhibition at 100 µg/mL with Acanthamoeba castellanii [4] is over 80%; in the data set with Acanthamoeba castellanii [9] it was 100%. Moreover, the Activity result with HaCaT [5] was “Non-Toxic”.
In the case of `Cc1cccc2c(=O)n(-c3ccccc3I)cnc12`, the inhibition entry with Acanthamoeba castellanii [1] and with Acanthamoeba castellanii [3] was “Active” each time. This compound returned an Activity with HaCaT [10] of 8%. Besides, the inhibition at 50 µg/mL with Acanthamoeba castellanii [2] was over 60%. In addition, the figures for the inhibition at 100 µg/mL in the data set on Acanthamoeba castellanii [4] and in the data set on Acanthamoeba castellanii [9] were over 80% and 100%, respectively.
`Cc1ccccc1-n1cnc2c(C)cccc2c1=O`: the inhibition entry in the data set on Acanthamoeba castellanii [1] and in the data set on Acanthamoeba castellanii [3] was “Active” in each case. Further, in the data set on Acanthamoeba castellanii [2], the inhibition at 50 µg/mL is over 50%. The figures for the inhibition at 100 µg/mL with Acanthamoeba castellanii [4] and in the data set with Acanthamoeba castellanii [9] were over 50% and 100%, respectively. Also, the Activity result in the data set with HaCaT [5] is recorded as “Non-Toxic”.
Regarding `Cc1cccc2c(=O)n(-c3cccc(Cl)c3)cnc12`, the inhibition result in the data set with Acanthamoeba castellanii [1] and in the data set with Acanthamoeba castellanii [6] was “Active” throughout. The inhibition at 50 µg/mL in the data set on Acanthamoeba castellanii [2] was over 50%. In the data set with Acanthamoeba castellanii [4], the inhibition at 100 µg/mL is over 50%. In addition, the Activity entry in the data set on HaCaT [5] is “Non-Toxic”.
Regarding `Cc1cccc2c(=O)n(-c3ccc(I)cc3)cnc12`, in the data set on Acanthamoeba castellanii [1], the inhibition entry is “Active”. The inhibition at 50 µg/mL with Acanthamoeba castellanii [2] was over 60%. Besides, the inhibition at 100 µg/mL with Acanthamoeba castellanii [4] was over 50%; in the data set on Acanthamoeba castellanii [9], 100%. Also, the Activity result in the data set on HaCaT [5] is listed as “Non-Toxic”.
As for `Cc1cccc2c(=O)n(-c3ccc(Cl)cc3)cnc12`, the inhibition entry in the data set with Acanthamoeba castellanii [1] and in the data set on Acanthamoeba castellanii [6] was “Active” in each case. The inhibition at 50 µg/mL with Acanthamoeba castellanii [2] is over 50%. In addition, the inhibition at 100 µg/mL with Acanthamoeba castellanii [4] was over 50%. The Activity entry with HaCaT [5] was “Non-Toxic”.
With `N=C(NCCCCCCNC(=N)NC(=N)Nc1ccc(Cl)cc1)NC(=N)Nc1ccc(Cl)cc1`, the inhibition entry in the data set with Acanthamoeba castellanii [1] is “Active”.
Consider `COc1ccc(-n2cnc3c(C)cccc3c2=O)cc1`, for which the inhibition entry in the data set on Acanthamoeba castellanii [1] and in the data set on Acanthamoeba castellanii [6] was “Active” in each case. In addition, in the data set on Acanthamoeba castellanii [2], the inhibition at 50 µg/mL is over 50%. In addition, the inhibition at 100 µg/mL in the data set with Acanthamoeba castellanii [4] was over 50%. For the same compound, in the data set with HaCaT [5], the Activity entry is given as “Non-Toxic”.
With `CSc1cccc(-n2cnc3c(C)cccc3c2=O)c1`, the inhibition entry with Acanthamoeba castellanii [1] and with Acanthamoeba castellanii [6] was “Active” each time. Moreover, the inhibition at 50 µg/mL in the data set on Acanthamoeba castellanii [2] is over 50%. Further, the inhibition at 100 µg/mL in the data set on Acanthamoeba castellanii [4] was over 50%. The Activity entry in the data set with HaCaT [5] was “Non-Toxic”.
Turning to `Cc1cccc2c(=O)n(-c3cccc(F)c3)cnc12`, the inhibition result in the data set with Acanthamoeba castellanii [1] and in the data set on Acanthamoeba castellanii [6] was “Active” throughout. The inhibition at 50 µg/mL in the data set with Acanthamoeba castellanii [2] is over 50%. Besides, the inhibition at 100 µg/mL in the data set with Acanthamoeba castellanii [4] was over 80%. Also, the Activity result in the data set with HaCaT [5] was “Non-Toxic”.
Consider `Cc1cccc2c(=O)n(-c3cccc(Br)c3)cnc12`, for which the inhibition result in the data set on Acanthamoeba castellanii [1] and in the data set on Acanthamoeba castellanii [6] was “Active” each time. The Activity with HaCaT [10] amounted to 11%. In the data set with Acanthamoeba castellanii [2], the inhibition at 50 µg/mL is over 50%. The inhibition at 100 µg/mL in the data set with Acanthamoeba castellanii [4] was over 50%.
For `Cc1cc(C)cc(-n2cnc3c(C)cccc3c2=O)c1`, the inhibition entry with Acanthamoeba castellanii [11] is “inactive”. Besides, the inhibition result in the data set with Acanthamoeba castellanii [1] and in the data set on Acanthamoeba castellanii [6] was “Active” in each case. Further, the Activity entry with HaCaT [5] is recorded as “Non-Toxic”.
On to `Cc1cccc2c(=O)n(-c3ccc(Br)cc3)cnc12`, for which the inhibition result in the data set on Acanthamoeba castellanii [1] and in the data set on Acanthamoeba castellanii [6] was “Active” each time. In addition, the inhibition at 50 µg/mL with Acanthamoeba castellanii [2] is over 50%. In the data set with Acanthamoeba castellanii [4], the inhibition at 100 µg/mL was over 50%. Moreover, the Activity entry in the data set on HaCaT [5] is on record as “Non-Toxic”.
On to `COc1ccc(OC)c(-n2cnc3c(C)cccc3c2=O)c1`, for which the inhibition result in the data set on Acanthamoeba castellanii [1] and in the data set on Acanthamoeba castellanii [6] was “Active” throughout. Moreover, the inhibition at 50 µg/mL in the data set with Acanthamoeba castellanii [2] is over 50%. Also, the inhibition at 100 µg/mL in the data set with Acanthamoeba castellanii [4] was over 50%. In addition, in the data set on HaCaT [5], the Activity entry is “Non-Toxic”.
As to `Cc1ccc(-n2cnc3c(C)cccc3c2=O)cc1`, the result in the data set with Acanthamoeba castellanii [7] and in the data set on Acanthamoeba castellanii [8] was Active. Besides, the inhibition result in the data set with Acanthamoeba castellanii [1] and in the data set with Acanthamoeba castellanii [6] was “Active” throughout. Further, the inhibition at 50 µg/mL in the data set on Acanthamoeba castellanii [2] was over 50%. Further, the inhibition at 100 µg/mL with Acanthamoeba castellanii [4] was over 50%. Moreover, in the data set on HaCaT [5], the Activity entry is on record as “Non-Toxic”.

What is called inhibition is the percentage by which the read-out fell short of the control.
